# Active and inactive are the calls of the source. The rule behind the calls is not given here.
# Columns and labels:
# [1] = biological target: Sigma non-opioid intracellular receptor 1 (Cavia porcellus, UniProt Q60492); experiment: Displacement of [3H](+)-pentazocine from guinea pig sigma1 opioid receptor by liquid scintillation counting
# [2] = (§1) Displacement of [3H]-DTG from sigma2 opioid receptor by liquid scintillation counting; design: species or system Cavia porcellus
# Astrocyte [3] = experiment: Neuroprotective activity against glutamate-induced GSH depletion in rat astrocytes assessed as GSH level at 25 uM measured per gram of protein by spectrofluorimetry (RVb = 9.08 +/- 0.9 […]); assay type: functional
# Astrocyte [4] = experiment: Neuroprotective activity against glutamate-induced ROS production in albino rat astrocytes assessed as dichlorofluresceine produced per gram of protein per 30 mins at 25 uM by spectrofluorimetry (RVb = 4.45 +/- 0.51 nmol); assay type: functional
# [5] = Neuroprotective activity against glutamate-induced transglutaminase-2 expression albino rat astrocytes assessed as reduction in transglutaminase level at 25 uM by immunoblotting; assay type: functional, cell-based; conditions: Astrocyte
# Method in brief: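 Primary rat neocortical astroglial cultures at 14 DIV, about 90-95% GFAP-positive. Exposed for 24 h to ligand at 25 μM, with or without glutamate at 500 μM. TG2 expression was measured by immunoblot with densitometry and compared against control and glutamate-alone cultures.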
# Cavia porcellus = organism: Cavia porcellus; experiment: as §1
# Rattus norvegicus = experiment: Analgesic activity in Sprague-Dawley rat assessed as reduction in (-)-U50,488H-induced tail flick latency at 1 mg/kg, sc pretreated 30 mins prior to (-)-U50,488H challenge; assay type: functional, organism-based; design: dose 1 mg/kg
# Method in brief: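 Rat tail-flick test. Ligand given systemically at 1 mg/kg sc as a pretreatment before a KOP agonist. Tail-flick latency was followed over the observation period, with basal latency also recorded.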
# Sequence of Sigma non-opioid intracellular receptor 1 (Q60492 whole entry): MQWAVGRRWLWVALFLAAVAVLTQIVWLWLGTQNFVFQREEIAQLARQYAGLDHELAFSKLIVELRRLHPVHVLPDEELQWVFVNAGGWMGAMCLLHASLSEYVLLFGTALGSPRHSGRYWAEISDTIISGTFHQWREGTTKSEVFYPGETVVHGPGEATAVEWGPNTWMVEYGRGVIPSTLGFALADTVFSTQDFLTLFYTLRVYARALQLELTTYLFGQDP
Structure (SMILES),Ki [1],Ki [2],Activity (Astrocyte [3]),Activity (Astrocyte [4]),Activity [5],Activity (Cavia porcellus),Activity (Rattus norvegicus)
COC(=O)C1(c2ccc(C)cc2)CC1CN1CCC(O)(c2ccccc2)CC1 (racemic),0.0018 µM,0.0208 µM,8.05 nmol,5.51 nmol,inactive,,
CC[C@H]1C[C@H]2C[C@H]3c4[nH]c5ccc(OC)cc5c4CCN(C2)[C@@H]13 [IBOGAINE],,,7.95 nmol,5.82 nmol,inactive,,
CC(C)=CCN1CC[C@]2(C)c3cc(O)ccc3C[C@H]1[C@H]2C [(+)-PENTAZOCINE],,,14.15 nmol,3.46 nmol,Active,,
COC(=O)[C@]1(c2ccc(C)cc2)C[C@@H]1CN1CCC(O)(c2ccccc2)CC1,0.0019 µM,0.0502 µM,13.44 nmol,3.05 nmol,Active,,
COC(=O)[C@@]1(c2ccc(C)cc2)C[C@H]1CN1CCC(O)(c2ccccc2)CC1,0.013 µM,,14.87 nmol,3.67 nmol,inactive,103 nM,Active
